Active and inactive are the calls of the source. The rule behind the calls is not given here.
Experiments:
Mus musculus [1] = assay: Anticonvulsant activity in CF-1 albino mouse assessed as protection against subcutaneous pentetrazole-induced seizures at 300 mg/kg, ip after 0.5 hrs; assay type: functional, organism-based
Mus musculus [2] = assay: Anticonvulsant activity in CF-1 albino mouse assessed as protection against subcutaneous pentetrazole-induced seizures at 30 mg/kg, ip after 0.5 hrs; assay type: functional, organism-based
Mus musculus [3] = assay: Neurotoxicity in CF-1 albino mouse assessed as diarrhea at 300 mg/kg, ip after 0.5 hrs by rotarod test; assay type: toxicity, organism-based; details: in vivo
Outline: (§1)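 Anticonvulsant Screening Program (NINDS) Phase 1 neurotoxicity screen in male albino CF-1 mice. Compounds were given i.p. as suspensions in 0.5% methylcellulose at 30, 100 and/or 300 mg/kg, and animals were observed 0.5 h and 4 h after dosing. The rotarod test was scored as number of animals showing toxicity over number tested, with the kind of toxicity recorded: inability to grasp rotorod, death, diarrhea, continuous seizure activity, loss of righting reflex, myoclonic jerks or tremors.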

Mus musculus [4] = assay: Anticonvulsant activity in CF-1 albino mouse assessed as protection against subcutaneous pentetrazole-induced seizures at 100 mg/kg, ip after 0.5 hrs; assay type: functional, organism-based
Mus musculus [5] = assay: Anticonvulsant activity in CF-1 albino mouse assessed as protection against maximal electroshock-induced seizures at 100 mg/kg, ip after 0.5 hrs; assay type: functional, organism-based
Outline: (§2)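 Male CF-1 albino mice received compound i.p. as a suspension in 0.5% methylcellulose (30, 100 or 300 mg/kg). Maximal electroshock seizure test read 0.5 h and 4 h after dosing. Result given as animals protected/animals tested.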

Mus musculus [6] = assay: Neurotoxicity in CF-1 albino mouse assessed as death at 300 mg/kg, ip after 0.5 hrs by rotarod test; assay type: toxicity, organism-based; details: in vivo; outline: as §1
Histamine H3 receptor [7] = target: T1, Histamine H3 receptor (Homo sapiens, UniProt Q9Y5N1); assay: Displacement of [3H]Nalpha-Methylhistamine from recombinant human histamine H3 receptor expressed in HEK293 cell membranes after 90 mins by liquid scintillation counting analysis
Mus musculus [8] = assay: Anticonvulsant activity in CF-1 albino mouse assessed as protection against maximal electroshock-induced seizures at 30 mg/kg, ip after 4 hrs; assay type: functional, organism-based; outline: as §2
Mus musculus [9] = assay: Neurotoxicity in CF-1 albino mouse assessed as continuous seizure activity at 300 mg/kg, ip after 0.5 hrs by rotarod test; assay type: toxicity, organism-based; details: in vivo; outline: as §1
Mus musculus [10] = assay: Neurotoxicity in CF-1 albino mouse assessed as death at 300 mg/kg, ip after 0.5 hrs by rotarod test; details: in vivo
Mus musculus [11] = assay: Neurotoxicity in CF-1 albino mouse at 30 mg/kg, ip after 4 hrs by rotarod test; assay type: toxicity, organism-based; details: in vivo
Outline: (§3)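 Male CF-1 mice were dosed i.p. with compound suspended in 0.5% methylcellulose (30, 100 or 300 mg/kg). Neurotoxicity was scored by rotarod 0.5 h and 4 h after dosing, as animals showing toxicity/animals tested. Type of toxicity was noted, e.g. inability to grasp the rod, tremors, death.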

Mus musculus [12] = assay: Anticonvulsant activity in CF-1 albino mouse assessed as protection against maximal electroshock-induced seizures at 100 mg/kg, ip after 4 hrs; assay type: functional, organism-based; outline: as §2
Mus musculus [13] = assay: Anticonvulsant activity in CF-1 albino mouse assessed as protection against subcutaneous pentetrazole-induced seizures at 30 mg/kg, ip after 4 hrs; assay type: functional, organism-based
Mus musculus [14] = assay: Anticonvulsant activity in CF-1 albino mouse assessed as protection against maximal electroshock-induced seizures at 30 mg/kg, ip after 0.5 hrs; assay type: functional, organism-based; outline: as §2
Mus musculus [15] = assay: Neurotoxicity in CF-1 albino mouse assessed as diarrhea at 100 mg/kg, ip after 0.5 hrs by rotarod test; assay type: toxicity, organism-based; details: in vivo; outline: as §1
[16] = Lipophilicity of compound by RP-TLC analysis; assay type: physicochemical; details: methanol:acetic acid:water
Outline: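 Reversed-phase TLC on RP-18 plates with methanol:acetic acid:water mobile phase (acid constant at 10%, methanol 85–55% in 5% steps). Spots visualised with iodine. RM values were derived from Rf and extrapolated to zero methanol to give RM0.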

Mus musculus [17] = assay: Neurotoxicity in CF-1 albino mouse assessed as unable to grasp at 30 mg/kg, ip after 0.5 hrs by rotarod test; assay type: toxicity, organism-based; details: in vivo, 100 mg/kg, in the assay text read “100 mg/kg” for “30 mg/kg”; outline: as §3
Mus musculus [18] = assay: Anticonvulsant activity in CF-1 albino mouse assessed as protection against subcutaneous pentetrazole-induced seizures at 100 mg/kg, ip after 4 hrs; assay type: functional, organism-based
Histamine H3 receptor [19] = target: T1, Histamine H3 receptor; assay: Displacement of [125I]Iodoproxyfan from recombinant human histamine H3 receptor expressed in CHOK1 cell membranes after 90 mins
Outline: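 Membranes of CHO-K1 cells expressing hH3R were incubated 90 min at 25 °C, shaken at 250 rpm, with [125I]iodoproxyfan (16–50 pM) and test compound. Nonspecific binding was defined with 1 μM imetit. Separation by filtration on PEI-treated GF/B filters. Ki obtained from IC50 by Cheng-Prusoff.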

Rattus norvegicus = assay: Anticonvulsant activity in albino Sprague-Dawley rat assessed as protection against maximal electroshock-induced seizures at 30 mg/kg, po after 0.5 to 4 hrs; assay type: functional, organism-based
Outline: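 Male Sprague-Dawley rats, four per group, were given compound orally at a fixed 30 mg/kg in 0.5% methylcellulose suspension. Maximal electroshock test was read at 0.5 h and 4 h.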

Mus musculus [20] = assay: Neurotoxicity in CF-1 albino mouse at 30 mg/kg, ip after 0.5 hrs by rotarod test; assay type: toxicity, organism-based; details: in vivo; outline: as §3
Mus musculus [21] = assay: Anticonvulsant activity in CF-1 albino mouse assessed as protection against subcutaneous pentetrazole-induced seizures at 300 mg/kg, ip after 4 hrs; assay type: functional, organism-based
Mus musculus [22] = assay: Neurotoxicity in CF-1 albino mouse at 100 mg/kg, ip after 4 hrs by rotarod test; assay type: toxicity, organism-based; details: in vivo; outline: as §3
Mus musculus [23] = assay: Anticonvulsant activity in CF-1 albino mouse assessed as protection against maximal electroshock-induced seizures at 300 mg/kg, ip after 0.5 hrs; assay type: functional, organism-based; outline: as §2
Mus musculus [24] = assay: Neurotoxicity in CF-1 albino mouse assessed as tremor at 30 mg/kg, ip after 0.5 hrs by rotarod test; assay type: toxicity, organism-based; details: in vivo, 100 mg/kg, in the assay text read “100 mg/kg” for “30 mg/kg”; outline: as §3
Mus musculus [25] = assay: Neurotoxicity in CF-1 albino mouse assessed as continuous seizure activity at 100 mg/kg, ip after 0.5 hrs by rotarod test; assay type: toxicity, organism-based; details: in vivo; outline: as §1
Mus musculus [26] = assay: Anticonvulsant activity in CF-1 albino mouse assessed as protection against maximal electroshock-induced seizures at 300 mg/kg, ip after 4 hrs; assay type: functional, organism-based; outline: as §2
CYP3A4 = CYP3A4 (Homo sapiens, UniProt P08684); assay: Activation of recombinant human CYP3A4 using Luciferin-BE as substrate at 25 uM in presence of NADPH by P450-Glo luminescence assay relative to control; assay type: ADME; details: recombinant human CYP3A4, probe Luciferin-PPXE, in the assay text read “Luciferin-PPXE” for “Luciferin-BE”, read-out: Activity
Outline: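 Recombinant human CYP3A4 P450-Glo luminescence assay: enzyme converts luciferin substrate to D-luciferin, then firefly luciferase is added and light output read as a measure of CYP3A4 activity. Final ligand concentrations 0.025–25 μM.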

[27] = Drug metabolism in pooled human liver microsomes assessed as 2-(4-(5-(azepan-1-yl)pentyloxy)phenyl)propan-1-ol metabolite formation at 50 uM after 2 hrs in presence of NADPH by LC/MS analysis; assay type: ADME, microsome
Outline: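 Pooled human liver microsomes (1 mg/ml) in 0.1 M Tris-HCl pH 7.4 with compound at 50 μM. After 5 min preincubation at 37 °C, reaction was started with NADPH regeneration system and run 2 h at 37 °C. Stopped with cold methanol and centrifuged. Supernatant analysed by UPLC-ESI tandem quadrupole MS.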

[28] = Safety index, ratio of compound IC50 to doxorubicin IC50 for HEK293 cells after 48 hrs by EZ4U non-radioactive cell proliferation assay; assay type: ADME, cell-based; details: human, read-out: Ratio IC50
HEK293 = assay: Cytotoxicity against HEK293 cells assessed as reduction in cell viability after 48 hrs by EZ4U Non-radioactive cell proliferation assay; assay type: cell-based; details: Homo sapiens, HEK293, 48 h
Outline: (§4)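 IMR-32 cells (2×10^4/well) or HEK-293 cells (1.5×10^4/well) in DMEM with 10% FBS were preincubated 24 h at 37 °C, 5% CO2. Compounds from 25 mM DMSO stocks were added at final 0.01–250 μM, with DMSO ≤1%. After 48 h, EZ4U label was added for 5 h and absorbance read at 492 nm.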

IMR-32 = assay: Cytotoxicity against human IMR32 cells assessed as reduction in cell viability after 48 hrs by EZ4U Non-radioactive cell proliferation assay; assay type: cell-based; details: IMR-32, 48 h; outline: as §4
[29] = Safety index, ratio of compound IC50 to doxorubicin IC50 for human IMR32 cells after 48 hrs by EZ4U Non-radioactive cell proliferation assay; assay type: ADME, cell-based; details: IMR-32 cells, read-out: Ratio IC50

T1 sequence (Q9Y5N1 whole entry): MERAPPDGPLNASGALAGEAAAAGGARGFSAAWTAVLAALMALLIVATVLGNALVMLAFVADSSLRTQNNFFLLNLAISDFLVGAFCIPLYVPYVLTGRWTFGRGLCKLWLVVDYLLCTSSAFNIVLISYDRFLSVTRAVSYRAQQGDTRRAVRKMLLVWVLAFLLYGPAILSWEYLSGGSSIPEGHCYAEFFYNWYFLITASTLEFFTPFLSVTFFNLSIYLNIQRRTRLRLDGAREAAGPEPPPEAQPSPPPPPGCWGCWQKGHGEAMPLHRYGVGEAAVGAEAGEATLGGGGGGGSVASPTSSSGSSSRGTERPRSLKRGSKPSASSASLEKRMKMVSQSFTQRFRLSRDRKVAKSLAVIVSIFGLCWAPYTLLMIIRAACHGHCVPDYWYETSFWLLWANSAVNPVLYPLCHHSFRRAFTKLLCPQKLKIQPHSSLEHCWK
Sequence of CYP3A4 (P08684 whole entry): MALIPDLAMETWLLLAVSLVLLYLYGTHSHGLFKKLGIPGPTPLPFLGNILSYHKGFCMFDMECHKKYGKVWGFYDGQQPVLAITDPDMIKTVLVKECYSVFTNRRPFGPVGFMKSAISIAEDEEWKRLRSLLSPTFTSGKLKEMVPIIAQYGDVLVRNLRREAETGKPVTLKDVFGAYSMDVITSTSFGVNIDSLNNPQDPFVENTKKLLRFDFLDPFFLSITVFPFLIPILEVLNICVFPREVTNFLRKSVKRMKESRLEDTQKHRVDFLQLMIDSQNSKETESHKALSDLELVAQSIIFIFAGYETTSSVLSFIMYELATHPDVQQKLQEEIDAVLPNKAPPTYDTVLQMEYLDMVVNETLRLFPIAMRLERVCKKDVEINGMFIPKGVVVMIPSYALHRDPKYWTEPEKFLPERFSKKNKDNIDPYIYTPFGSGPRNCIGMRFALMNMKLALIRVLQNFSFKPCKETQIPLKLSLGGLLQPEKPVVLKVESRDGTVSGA

CCC(C)(C)c1ccc(OCCCCN2CCC(C)CC2)cc1.O=C(O)C(=O)O
Activity (Mus musculus [1]): Active | Activity (Mus musculus [2]): inactive | Activity (Mus musculus [3]): Toxic | Activity (Mus musculus [4]): Active | Activity (Mus musculus [5]): Active | Activity (Mus musculus [6]): Toxic | Ki (Histamine H3 receptor [7]): 238 nM | Activity (Mus musculus [8]): inactive | Activity (Mus musculus [9]): Toxic | Activity (Mus musculus [10]): Toxic | Activity (Mus musculus [11]): Non-Toxic | Activity (Mus musculus [12]): inactive | Activity (Mus musculus [13]): inactive | Activity (Mus musculus [14]): Active

CCC(C)(C)c1ccc(OCCCCN2CCCCCC2)cc1.O=C(O)C(=O)O
Activity (Mus musculus [3]): Toxic | Activity (Mus musculus [5]): Active | Activity (Mus musculus [6]): Toxic | Ki (Histamine H3 receptor [7]): 68 nM | Activity (Mus musculus [8]): inactive | Activity (Mus musculus [15]): Toxic | Activity (Mus musculus [10]): Toxic | Activity (Mus musculus [11]): Non-Toxic | Rm [16]: 2.292 | Activity (Mus musculus [12]): Active | Activity (Mus musculus [14]): inactive

CCC(C)(C)c1ccc(OCCCCCCN2CCCCCC2)cc1.O=C(O)C(=O)O
Activity (Mus musculus [2]): inactive | Activity (Mus musculus [17]): Toxic | Activity (Mus musculus [4]): inactive | Activity (Mus musculus [5]): Active | Activity (Mus musculus [8]): inactive | Activity (Mus musculus [10]): Toxic | Activity (Mus musculus [11]): Non-Toxic | Activity (Mus musculus [18]): inactive | Rm [16]: 2.567 | Activity (Mus musculus [12]): inactive | Ki (Histamine H3 receptor [19]): 41.2 nM | Activity (Mus musculus [13]): inactive | Activity (Mus musculus [14]): inactive

CCC(C)(C)c1ccc(OCCCCCCCCN2CCCC(C)C2)cc1.O=C(O)C(=O)O (centres undefined)
Activity (Mus musculus [1]): inactive | Activity (Rattus norvegicus): inactive | Activity (Mus musculus [2]): inactive | Activity (Mus musculus [20]): Non-Toxic | Activity (Mus musculus [21]): inactive | Activity (Mus musculus [22]): Non-Toxic | Activity (Mus musculus [4]): inactive | Activity (Mus musculus [8]): inactive | Activity (Mus musculus [23]): Active | Activity (Mus musculus [11]): Non-Toxic | Activity (Mus musculus [18]): inactive | Rm [16]: 3.562 | Activity (Mus musculus [12]): Active | Ki (Histamine H3 receptor [19]): 121 nM | Activity (Mus musculus [13]): inactive | Activity (Mus musculus [14]): inactive

CCC(C)(C)c1ccc(OCCCCCCN2CCCC(C)C2)cc1.O=C(O)C(=O)O (centres undefined)
Activity (Mus musculus [2]): inactive | Activity (Mus musculus [4]): inactive | Activity (Mus musculus [5]): Active | Activity (Mus musculus [24]): Toxic | Activity (Mus musculus [8]): inactive | Activity (Mus musculus [10]): Toxic | Activity (Mus musculus [25]): Toxic | Activity (Mus musculus [23]): Active | Activity (Mus musculus [11]): Non-Toxic | Activity (Mus musculus [18]): inactive | Rm [16]: 2.521 | Activity (Mus musculus [12]): Active | Ki (Histamine H3 receptor [19]): 33.8 nM | Activity (Mus musculus [13]): inactive | Activity (Mus musculus [14]): Active

CCC(C)(C)c1ccc(OCCCCCCCN2CCCC(C)C2)cc1.O=C(O)C(=O)O (centres undefined)
Activity (Mus musculus [1]): inactive | Activity (Mus musculus [2]): inactive | Activity (Mus musculus [26]): inactive | Activity (Mus musculus [4]): inactive | Activity (Mus musculus [8]): inactive | Activity (Mus musculus [23]): Active | Activity (Mus musculus [11]): Non-Toxic | Activity (Mus musculus [18]): inactive | Rm [16]: 2.983 | Activity (Mus musculus [12]): Active | Ki (Histamine H3 receptor [19]): 36.6 nM | Activity (Mus musculus [13]): inactive | Activity (Mus musculus [14]): inactive

CCC(C)(C)c1ccc(OCCCCCN2CCCCCC2)cc1.O=C(O)C(=O)O
Activity (Mus musculus [2]): inactive | activity at 25 µM (CYP3A4): 76% | Drug metabolism [27]: Metabolite_Detected | selectivity ratio at 48 h [28]: 50 to 90 | Activity (Mus musculus [20]): Non-Toxic | IC50 (HEK293): 39400 nM | Activity (Mus musculus [4]): inactive | Activity (Mus musculus [5]): Active | Activity (Mus musculus [8]): inactive | IC50 (IMR-32): 12300 nM | Activity (Mus musculus [11]): Non-Toxic | Activity (Mus musculus [18]): inactive | Rm [16]: 2.389 | Ki (Histamine H3 receptor [19]): 21.4 nM | selectivity ratio at 48 h [29]: > 1000 | Activity (Mus musculus [13]): inactive | Activity (Mus musculus [14]): Active
